Source: ChEMBL document CHEMBL4673294, “The discovery of quinoline derivatives, as NF-κB inducing kinase (NIK) inhibitors with anti-inflammatory effects in vitro, low toxicities against T cell growth” (Bioorg Med Chem, 2021)

Columns and labels:
J774 = test: Antiinflammatory activity in mouse J774 cells assessed as inhibition of LPS-induced NO production at 1 uM preincubated for 2 hrs followed by LPS stimulation and measured after 22 hrs by Griess reagent based assay relative to control; format: functional; conditions: time 24 hrs
[1] = Antiinflammatory activity in mouse T cells assessed as inhibition of ConA-induced induced T cell proliferation at 2 uM incubated for 48 hrs by CCK8 assay relative to control; format: functional
Outline: (§1)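 Mouse splenic T cells, isolated by negative selection kit, seeded at 2×10^6 cells/mL in RPMI with penicillin/streptomycin and glutamine. Compound at 2 or 0.4 μM (triplicate wells), DMSO control; Con A 5 μg/mL added, 48 h at 37 °C, 5% CO2. CCK8 absorbance; inhibition rate from test, blank and control wells; three independent experiments.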

[2] = biological target: T1, Mitogen-activated protein kinase kinase kinase 14 (Homo sapiens, UniProt Q99558); test: Inhibition of recombinant N-terminal GST-fused human NIK (319 to 947 residues) expressed in baculovirus expression system incubated for 120 mins in presence of ATP by ADP-glo based luminescence assay
Outline: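 NIK kinase activity by ADP-Glo: human recombinant MAP3K14 in Tris pH 7.5 buffer with 100 μM Na3VO4, 2 mM DTT, 0.02 mg/mL BSA, 2 mM MgCl2, 5% DMSO; 10 μM ATP; 120 min at room temperature. ADP-Glo reagent 40 min, then detection reagent 40 min; luminescence converted to ADP via standard curve. IC50 from curve fitting; mean ± SD of two independent experiments.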
Target sequence in this assay (Q99558 whole entry, the tested form may be a part): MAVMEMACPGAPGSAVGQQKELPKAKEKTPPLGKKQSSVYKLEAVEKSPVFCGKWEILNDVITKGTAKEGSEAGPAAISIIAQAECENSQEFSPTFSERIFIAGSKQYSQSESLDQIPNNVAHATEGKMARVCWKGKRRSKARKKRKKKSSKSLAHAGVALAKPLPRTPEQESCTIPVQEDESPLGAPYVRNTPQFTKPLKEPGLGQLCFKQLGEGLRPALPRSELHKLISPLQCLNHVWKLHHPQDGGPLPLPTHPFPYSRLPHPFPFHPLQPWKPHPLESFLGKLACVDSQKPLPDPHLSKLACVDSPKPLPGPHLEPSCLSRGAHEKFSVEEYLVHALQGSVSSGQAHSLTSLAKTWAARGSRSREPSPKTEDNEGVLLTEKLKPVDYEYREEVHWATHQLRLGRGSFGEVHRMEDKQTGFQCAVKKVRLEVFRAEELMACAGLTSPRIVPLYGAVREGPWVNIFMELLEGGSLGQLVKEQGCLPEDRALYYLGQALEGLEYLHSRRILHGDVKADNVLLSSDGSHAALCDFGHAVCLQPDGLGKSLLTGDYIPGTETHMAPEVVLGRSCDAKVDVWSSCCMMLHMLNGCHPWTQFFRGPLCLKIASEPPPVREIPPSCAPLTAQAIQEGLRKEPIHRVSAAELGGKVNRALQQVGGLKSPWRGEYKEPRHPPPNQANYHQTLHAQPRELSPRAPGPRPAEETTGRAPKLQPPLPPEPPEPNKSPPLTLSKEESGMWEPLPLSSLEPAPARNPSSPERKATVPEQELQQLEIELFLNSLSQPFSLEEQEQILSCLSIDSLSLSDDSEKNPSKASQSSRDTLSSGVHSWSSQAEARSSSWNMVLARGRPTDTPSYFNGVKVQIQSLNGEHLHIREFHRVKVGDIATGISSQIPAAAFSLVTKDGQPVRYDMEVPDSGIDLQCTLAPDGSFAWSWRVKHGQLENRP

[3] = Antiinflammatory activity in mouse T cells assessed as inhibition of ConA-induced induced T cell proliferation at 0.4 uM incubated for 48 hrs by CCK8 assay relative to control; format: functional; outline: as §1
[4] = Cytotoxicity against mouse T cells assessed as cell growth inhibition at 10 uM after 48 hrs by CCK8 assay; format: cell-based
Outline: (§2)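 Unstimulated mouse splenic T cells (no Con A) exposed to compound at 10 μM; growth measured by absorbance, with rate computed from test, blank and control well absorbances; mean ± SD of three independent experiments.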

[5] = Cytotoxicity against mouse T cells assessed as cell growth inhibition at 10 uM after 48 hrs by CCK8 assay relative to control; format: cell-based; conditions: read-out: GI; outline: as §2
[6] = biological target: T1, Mitogen-activated protein kinase kinase kinase 14; test: Inhibition of recombinant N-terminal GST-fused human NIK (319 to 947 residues) expressed in baculovirus expression system assessed as residual activity at 2 uM incubated for 120 mins in presence of ATP by ADP-glo based luminescence assay relative to control
Outline: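 Single-point NIK enzyme activity at 2 μM compound with 10 μM ATP; human recombinant MAP3K14, 120 min room-temperature reaction, ADP-Glo luminescence read-out converted to ADP concentration.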
Target sequence in this assay (Q99558 whole entry, looked up, the tested form may be a part): as the sequence (Q99558 whole entry, the tested form may be a part) above

[7] = Intrinsic hepatic clearance in dog; format: ADME, Canis lupus familiaris; conditions: in vivo, read-out: CLH
Outline: (§3)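 In vivo intrinsic clearance scaled from microsomal CLint (mL/min/mg protein) × microsomal protein per g liver × liver weight per kg body weight.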

[8] = Elimination half life in dog liver microsomes incubated for 10 mins followed by potassium phosphate buffer addition and measured up to 60 mins by LC-MS analysis; format: ADME, Canis lupus familiaris, Microsome; conditions: time <=70 min, read-out: LambdaZ
Outline: (§4)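 The test compound was pre-incubated with liver microsomes at 37 °C for 10 min. NCF60 wells received 100 mM potassium phosphate buffer and were incubated 1.0 h at 37 °C. The reaction was stopped with a 1:1 tolbutamide/labetalol mixture at 0, 5, 15, 30 and 60 min, then vortexed and centrifuged at 4 °C. Remaining parent compound in the supernatant was measured by LC-MS, and T1/2 was calculated by first-order kinetics.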

[9] = Half life in Sprague-Dawley rat at 1 mg/kg, iv administered as single bolus dose by LC-MS analysis; format: ADME, organism-based; conditions: in vivo
Outline: (§5)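 Male Sprague-Dawley, 8 weeks old, fasted overnight, n = 3; single IV bolus via tail vein at 1.0 mg/kg in DMSO:PEG200:saline 20:20:60 (0.2 mg/mL). Plasma protein-precipitated with acetonitrile containing internal standards, analysed by LC/MS.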

[10] = AUC (0 to infinity) in Sprague-Dawley rat at 10 mg/kg, po administered as single dose by LC-MS analysis; format: ADME, organism-based; design: route oral, time infinity, dose 10 mg/kg; conditions: in vivo
Outline: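 Male Sprague-Dawley rats, 8 weeks old, fasted overnight, were dosed once by oral gavage. The compound was suspended at 1.0 mg/mL in saline with 0.5% CMC-Na and 0.2% Tween 80. Plasma concentrations were followed over time. Plasma was deproteinised with acetonitrile containing verapamil and glibenclamide, diluted with water and analysed by LC/MS. Values are mean ± SD, n = 3 rats.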

[11] = Intrinsic hepatic clearance in monkey; format: ADME, Macaca mulatta; conditions: rhesus monkey, in vivo; read-out: CLH; outline: as §3
[12] = Elimination half life in monkey liver microsomes incubated for 10 mins followed by potassium phosphate buffer addition and measured up to 60 mins by LC-MS analysis; format: ADME, Macaca mulatta, Microsome; conditions: rhesus monkey, time <=70 min, read-out: LambdaZ; outline: as §4
[13] = Intrinsic clearance in human liver microsomes assessed per mg protein incubated for 10 mins followed by potassium phosphate buffer addition and measured up to 60 mins by LC-MS analysis; format: ADME, Microsome; conditions: time <=70 min, read-out: CLH
Outline: (§6)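 Rat, dog, monkey and human liver microsomes: compound preincubated with microsomes 10 min at 37 °C; samples quenched at 0, 5, 15, 30, 60 min with tolbutamide/labetalol, plus a 60 min no-cofactor control with 100 mM potassium phosphate buffer. Centrifuged, remaining compound by LC-MS; T1/2 and CL by first-order kinetics.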

[14] = Oral bioavailability in Sprague-Dawley rat at 10 mg/kg administered as single dose by LC-MS analysis; format: ADME, organism-based; conditions: in vivo
[15] = Intrinsic clearance in monkey liver microsomes assessed per mg protein incubated for 10 mins followed by potassium phosphate buffer addition and measured up to 60 mins by LC-MS analysis; format: ADME, Macaca mulatta, Microsome; conditions: rhesus monkey, time <=70 min, read-out: CLH; outline: as §6
[16] = Volume of distribution in Sprague-Dawley rat at 1 mg/kg, iv administered as single bolus dose by LC-MS analysis; format: ADME, organism-based; conditions: in vivo; outline: as §5
[17] = Clearance in Sprague-Dawley rat at 1 mg/kg, iv administered as single bolus dose by LC-MS analysis; format: ADME, organism-based; conditions: in vivo; outline: as §5
[18] = Elimination half life in rat liver microsomes incubated for 10 mins followed by potassium phosphate buffer addition and measured up to 60 mins by LC-MS analysis; format: ADME, Microsome; conditions: time <=70 min, read-out: LambdaZ; outline: as §4
[19] = Tmax in Sprague-Dawley rat at 10 mg/kg, po administered as single dose by LC-MS analysis; format: ADME, organism-based; conditions: in vivo
Outline: (§7)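 Male Sprague-Dawley, 8 weeks old, fasted overnight, n = 3; single gavage at 10 mg/kg as 1 mg/mL suspension in 0.5% CMC-Na/0.2% Tween 80. Plasma precipitated with acetonitrile plus internal standards; LC/MS quantitation.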

[20] = Elimination half life in human liver microsomes incubated for 10 mins followed by potassium phosphate buffer addition and measured up to 60 mins by LC-MS analysis; format: ADME, Microsome; conditions: time <=70 min, read-out: LambdaZ; outline: as §4
[21] = AUC (0 to infinity) in Sprague-Dawley rat at 1 mg/kg, iv administered as single bolus dose by LC-MS analysis; format: ADME, organism-based; design: route intravenous, time infinity, dose 1 mg/kg; conditions: in vivo
Outline: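 Male Sprague-Dawley rats, 8 weeks old, fasted overnight, received a single rapid tail-vein bolus. Vehicle was DMSO:PEG200:saline 20:20:60 v/v/v at 0.2 mg/mL. Plasma concentrations were followed over time. Plasma was deproteinised with acetonitrile containing verapamil and glibenclamide, diluted with water and analysed by LC/MS. Values are mean ± SD, n = 3 rats.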

[22] = Intrinsic clearance in dog liver microsomes assessed per mg protein incubated for 10 mins followed by potassium phosphate buffer addition and measured up to 60 mins by LC-MS analysis; format: ADME, Canis lupus familiaris, Microsome; conditions: time <=70 min, read-out: CLH; outline: as §6
[23] = Cmax in Sprague-Dawley rat at 10 mg/kg, po administered as single dose by LC-MS analysis; format: ADME, organism-based; design: route oral, dose 10 mg/kg; conditions: in vivo; outline: as §7
[24] = Intrinsic hepatic clearance in rat; format: ADME; conditions: in vivo, read-out: CLH; outline: as §3
[25] = Initial plasma concentration in Sprague-Dawley rat at 1 mg/kg, iv administered as single bolus dose by LC-MS analysis; format: ADME, organism-based; outline: as §5
[26] = Intrinsic hepatic clearance in human; format: ADME; conditions: read-out: CLH; outline: as §3
[27] = Intrinsic clearance in rat liver microsomes assessed per mg protein incubated for 10 mins followed by potassium phosphate buffer addition and measured up to 60 mins by LC-MS analysis; format: ADME, Microsome; conditions: time <=70 min, read-out: CLH; outline: as §6
[28] = Half life in Sprague-Dawley rat at 10 mg/kg, po administered as single dose by LC-MS analysis; format: ADME, organism-based; conditions: in vivo; outline: as §7
JJN-3 = test: Antiproliferative activity against human JJN-3 cells transfected with plasmid expressing NIK; format: functional, cell-based

CC(O)(C#Cc1ccc2nc(O)cc(-c3cn[nH]c3)c2c1)c1nccs1 (stereo not drawn)
inhibition at 1 µM (J774): 31.4%
inhibition at 2 µM [1]: 27.2%
IC50 [2]: 38.6 nM
inhibition at 0.4 µM [3]: 23.3%
Activity [4]: Non-Toxic

CC(O)(C#Cc1ccc2nccc(-c3cn[nH]c3)c2c1)c1ccccn1 (stereo not drawn)
IC50 [2]: 591 nM

CN1CCN(c2cc(-c3cn[nH]c3)c3cc(C#CC(C)(O)c4nccs4)ccc3n2)CC1 (stereo not drawn)
inhibition at 1 µM (J774): 41%
inhibition at 2 µM [1]: 36.7%
IC50 [2]: 175 nM
inhibition at 0.4 µM [3]: 19.4%
inhibition at 48 h, 10 µM [5]: 30%

CC(O)(/C=C/c1ccc2nccc(-c3cn[nH]c3)c2c1)c1nccs1 (stereo not drawn)
IC50 [2]: 2080 nM

O=C(Nc1ccc2nccc(-c3cn[nH]c3)c2c1)C1CCCC1
Activity [6]: 83.6%

CC(O)(C#Cc1ccc2nccc(-c3cn[nH]c3)c2c1)c1nccs1 (stereo not drawn)
CLint scaled [7]: 140 mL/min/kg
half-life [8]: 14.2 min
half-life [9]: 22.9 min
AUC(0-inf) [10]: 885 ng·h/mL
CLint scaled [11]: 60.2 mL/min/kg
half-life [12]: 33.2 min
microsomal CLint [13]: 42.6 µL/min/mg
bioavailability [14]: 21.7%
microsomal CLint [15]: 41.8 µL/min/mg
inhibition at 1 µM (J774): 43.8%
Vd [16]: 2.73 L/kg
clearance [17]: 43.3 mL/min/kg
half-life [18]: 12.6 min
inhibition at 2 µM [1]: 52.5%
Tmax [19]: 54 min
half-life [20]: 33.1 min
AUC(0-inf) [21]: 408 ng·h/mL
IC50 [2]: 22.1 nM
inhibition at 0.4 µM [3]: 36.1%
microsomal CLint [22]: 97.5 µL/min/mg
Cmax [23]: 311 ng/mL
CLint scaled [24]: 199 mL/min/kg
Activity [4]: Non-Toxic
C0 [25]: 1000 ng/mL
CLint scaled [26]: 40.2 mL/min/kg
microsomal CLint [27]: 110 µL/min/mg
half-life [28]: 71.4 min

CN(C)CCN(C)c1cc(-c2cn[nH]c2)c2cc(C#CC(C)(O)c3nccs3)ccc2n1 (stereo not drawn)
inhibition at 1 µM (J774): 34.6%
inhibition at 2 µM [1]: 22.7%
IC50 [2]: 160 nM
inhibition at 0.4 µM [3]: 19.9%
Activity [4]: Non-Toxic

CC(O)(C#Cc1ccc2nc(OCCN3CCOCC3)cc(-c3cn[nH]c3)c2c1)c1nccs1 (stereo not drawn)
Activity [6]: 92%

Cn1cc(-c2ccnc3ccc(C#CC(C)(C)O)cc23)cn1
Activity [6]: 99.1%

CN1CCC(n2cc(-c3c[nH]nc3Cl)c3cc(C#CC(C)(C)O)c(F)cc32)CC1
EC50 (JJN-3): 61 nM

OC1(C#Cc2ccc3nccc(-c4cn[nH]c4)c3c2)CCCCC1
IC50 [2]: 6050 nM

CNc1cc(-c2cn[nH]c2)c2cc(C#CC(C)(O)c3nccs3)ccc2n1 (stereo not drawn)
inhibition at 1 µM (J774): 46.5%
inhibition at 2 µM [1]: 34.5%
IC50 [2]: 26 nM
inhibition at 0.4 µM [3]: 18.4%

OC1(C#Cc2ccc3nccc(-c4cn[nH]c4)c3c2)CCCC1
IC50 [2]: 564 nM

COCCN(C)c1cc(-c2cn[nH]c2)c2cc(C#CC(C)(O)c3nccs3)ccc2n1 (stereo not drawn)
inhibition at 1 µM (J774): 51.4%
inhibition at 2 µM [1]: 53.1%
IC50 [2]: 5.2 nM
inhibition at 0.4 µM [3]: 33%
inhibition at 48 h, 10 µM [5]: 30%

O=C(Nc1ccc2nccc(-c3cn[nH]c3)c2c1)c1nccs1
Activity [6]: 72.3%

CC(O)(C#Cc1ccc(N2CCOCC2)c(Nc2ncnc3[nH]ccc23)c1)c1nccs1 (stereo not drawn)
Activity [4]: Non-Toxic

CC(O)(C#Cc1ccc2c(c1)N(c1nc(N)ncc1Cl)CC2)c1nccs1 (stereo not drawn)
inhibition at 1 µM (J774): 43.9%
inhibition at 2 µM [1]: 59.6%
IC50 [2]: 4.9 nM
inhibition at 0.4 µM [3]: 19%
inhibition at 48 h, 10 µM [5]: 30%

CC(C)(O)C#Cc1ccc2nccc(-c3cn[nH]c3)c2c1
IC50 [2]: 1720 nM

CC(O)(C#Cc1ccc2nccc(-c3cn[nH]c3)c2c1)c1cccs1 (stereo not drawn)
IC50 [2]: 524 nM
